The list is not random: actives were taken first. Their share in the collection is about 2%.
MT1-MMP act inh: blockers of MT1-MMP proenzyme processing, primary screen, HT1080 RFP-PRO-GFP cells, GFP/RFP fluorescence | GFP/RFP ratio fluorescence, overnight; percent of plate control window, DMSO zero | Matrix metalloproteinase-14 (Homo sapiens), P50281 | GFP/RFP ratio change, % at 20 µM | actives 0.061% (n = 360,000);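 active = GFP/RFP ratio change of at least 30% with cell ATP level not reduced by more than half and red fluorescence within 50% of control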
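Compound: 20 µM single dose, 1% DMSO / System: HT1080 RFP-PRO-GFP cells / Controls: DMSO and RFP-L50D-GFP cell wells / Read-out basis: GFP/RFP fluorescence ratio / Schedule: overnight compound exposure at 37 °C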
DAGLB inh: DAGLB lipase inhibitors, primary screen, biochemical, fluorescence, HTS; Diacylglycerol lipase-beta (Homo sapiens), Q8NCG7; HEK293T DAGLB membrane lysate, EnzChek fluorogenic substrate; inhibition, % at 5.17 µM; actives 0.059% (n = 340,000); AID 504411, 2011; in the data active = inhibition above about 34%;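 note: 0% = enzyme with vehicle and 100% = wells lacking enzyme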
Exocytosis inh: LAMP-1 surface exposure blockers, TALL-104 cells – cell-based, flow cytometry, MLPCN library, primary screen; TALL-104 LAMP-1 surface exposure; cells stimulated with thapsigargin and PMA; inhibition, % at 10 µM; actives 0.66% (n = 360,000);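 active = inhibition above about 55%, limit read from the data; inconclusive = no clear call, values can overlap the other calls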
VLA-4 inh: inhibition in human VLA-4 binding assay, primary screen, VLA-4 allosteric modulator project, MLPCN library, flow cytometry, VLA-4 expressing cells; Integrin alpha-4 (Homo sapiens), P13612; ligand binding flow cytometry; inhibition, % (about 7 µM as worked out from the volumes in the protocol); actives 0.2% (n = 330,000); in the data active = inhibition above about 50%
ABCB6 inh MLPCN: ABCB6 transporter inhibitors, primary screen, K562-ABCB6 cells, flow cytometry, MLPCN library; ATP-binding cassette sub-family B member 6 (Homo sapiens), Q9NP58; K562-ABCB6 porphyrin accumulation, 1 h; hits give low values; fluorescence ratio to DMSO, % at 10 µM; actives 0.19% (n = 360,000); AID 602162, 2011;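 active = fluorescence ratio to DMSO below 75%, the collection mean minus 3 SD; inconclusive = too few cells collected in the well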;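 note: signal is porphyrin accumulated inside mitochondria; 100% equals median channel fluorescence of DMSO control wells; lower ratio means ABCB6 inhibition with less porphyrin fluorescence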
Target sequence (Q9NP58 whole entry, looked up): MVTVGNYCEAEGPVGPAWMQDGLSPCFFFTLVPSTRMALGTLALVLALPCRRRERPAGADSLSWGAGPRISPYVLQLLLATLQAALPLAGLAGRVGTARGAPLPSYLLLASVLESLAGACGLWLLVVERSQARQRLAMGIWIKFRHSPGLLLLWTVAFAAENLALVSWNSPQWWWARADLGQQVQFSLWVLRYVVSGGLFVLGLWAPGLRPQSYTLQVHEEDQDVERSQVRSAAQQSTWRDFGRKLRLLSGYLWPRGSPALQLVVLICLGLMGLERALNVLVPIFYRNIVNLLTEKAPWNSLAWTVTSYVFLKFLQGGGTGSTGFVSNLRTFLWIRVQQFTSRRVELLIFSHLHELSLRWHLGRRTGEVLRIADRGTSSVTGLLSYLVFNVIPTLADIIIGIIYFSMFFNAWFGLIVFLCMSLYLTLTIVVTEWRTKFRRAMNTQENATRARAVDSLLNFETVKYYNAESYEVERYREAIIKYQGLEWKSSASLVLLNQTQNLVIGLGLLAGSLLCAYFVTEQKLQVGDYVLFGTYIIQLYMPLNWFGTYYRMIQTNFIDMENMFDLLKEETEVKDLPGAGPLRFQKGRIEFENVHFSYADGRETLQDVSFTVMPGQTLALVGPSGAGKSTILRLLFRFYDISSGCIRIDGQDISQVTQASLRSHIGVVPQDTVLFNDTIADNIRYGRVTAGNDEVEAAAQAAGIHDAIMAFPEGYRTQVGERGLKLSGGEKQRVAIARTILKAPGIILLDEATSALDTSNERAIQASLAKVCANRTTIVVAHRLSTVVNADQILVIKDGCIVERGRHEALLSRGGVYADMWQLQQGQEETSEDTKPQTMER
FGF22 binding: binders of human FGF22 protein, primary screen, FGF22 synaptogenesis inhibitor project, biophysical, thermal shift, single point. Fibroblast growth factor 22 (Homo sapiens), Q9HCT0. AID 651658, 2012. actives 1.5% (n = 340,000). activity (Tm shift, normalised), % at 9.99 µM. recombinant FGF22 thermal shift, SYPRO orange fluorescence; percent of sucrose octasulfate shift, DMSO zero;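 active = mean Tm shift, scaled 0 neutral to 100 positive control, at about 1.3% or above, every replicate too, limit read from the data; inconclusive = no clear call, values can overlap the other calls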
Active calls of the source: *; ? = inconclusive; · = no result given.

SMILES	MT1-MMP act inh	DAGLB inh	Exocytosis inh	VLA-4 inh	ABCB6 inh MLPCN	FGF22 binding
O=C(CSc1ccccn1)Nc1nonc1[N+](=O)[O-]	-3	0	59*	-10	105	0
Cc1ccc(S(=O)(=O)Nc2ccc3c(c2)C(=O)N([C@@H](C)CO)C[C@@H](C)[C@@H](CN(C)C)OCCCC[C@@H](C)O3)cc1	·	·	·	·	·	0
c1ccc(CN2CCCC3(CCCN(Cc4nc(CC5CC5)no4)C3)C2)cc1 (centres undefined)	4	-5	2	4	95	0
COCCOC(=O)N1C(=O)[C@@]2(c3ccccc31)[C@H](c1ccccc1OCCO)N1[C@H](c3ccccc3)[C@H](c3ccccc3)OC(=O)[C@H]1[C@@H]2C(=O)NC[C@H](O)c1ccccc1	·	·	·	·	·	-1
O=C(NCc1ccc(F)cc1)[C@@H]1[C@@H](CO)[C@@H]2Cn3c(cccc3=O)[C@H]1N2CC1CC1	·	·	·	·	·	0
COc1cc(OC)c(CNS(=O)(=O)c2ccc(Br)cc2)c(OC)c1	·	·	·	·	·	-1
C[C@@H]1CN([C@@H](C)CO)C(=O)c2cc(NC(=O)Nc3ccccc3)ccc2O[C@@H](C)CCCCO[C@H]1CN(C)S(=O)(=O)c1ccc(Cl)cc1	·	·	·	·	·	0
Cc1cc(N/N=C/c2ccccc2O)c2ccccc2n1	13	-2	76*	2	93	0
CC(C)S(=O)(=O)c1ccc(C(=O)Nc2ccc(F)cc2F)cn1	3	1	1	-2	106	43*
CCN(CC)c1nc(-c2ccccn2)nc(-c2ccccc2)c1C#N	-11	-4	0	10	97	43*
COc1ccc(NC(=S)N2CCC(NC(=O)c3ccc(OC)cc3)CC2)cc1	2	1	0	-3	74*	0
O=C(c1cccs1)N1CCN(Cc2cccc([N+](=O)[O-])c2)CC1	-2	-6	1	-3	87	0
C[C@@H]1CCCCO[C@H](CN(C)C)[C@H](C)CN([C@H](C)CO)C(=O)c2cc(NC(=O)Nc3cccc4ccccc34)ccc2O1	·	·	·	·	·	-1
Cc1cc(C)cc(OCC(=O)Nc2ccc3c(c2)OCCO3)c1	2	-5	-2	6	97	43*
COc1ccc(C(=O)CCc2ccccc2)c(O)c1	1	-18	10	2	101	0
C[C@H](NC(=O)C[C@H]1C[C@@H]2c3cc(NC(=O)CC4CC4)ccc3O[C@@H]2[C@@H](CO)O1)c1ccccc1	·	·	·	·	·	0
CC1=C(C(=O)OCc2ccccc2)C(c2ccc([N+](=O)[O-])cc2)NC(=O)N1CCCC(=O)O (centres undefined)	4	2	62*	3	99	0
Cc1ccc(S(=O)(=O)N2C[C@]3(O)C[C@@H]4C(=O)N(c5ccccc5)C(=O)[C@@H]4C[C@]3(OC(=O)Nc3cccs3)C2)cc1	3	0	0	·	96	43*
CCCN(C)C[C@H]1OCCCC[C@@H](C)Oc2ccc(NC(=O)Nc3ccc(OC)cc3)cc2C(=O)N([C@@H](C)CO)C[C@H]1C	·	·	·	·	·	-1
Cc1ccc(C(=O)N/C(=C\c2ccc3c(c2)OCO3)C(=O)Nc2ccc(C(=O)O)cc2)cc1	-2	1	-1	5	99	43*
Cc1ccc(S(=O)(=O)NCC[C@H]2CC[C@@H](NS(=O)(=O)c3ccccc3Cl)[C@@H](CO)O2)cc1	·	·	·	·	·	0
C[C@@H]1CCCCO[C@@H](CN(C)C(=O)NC2CCCCC2)[C@@H](C)CN([C@@H](C)CO)C(=O)c2cc(NC(=O)NC3CCCCC3)ccc2O1	·	·	·	·	·	0
CC(C)c1ccc(NC(=O)N2CCc3ccccc3C2)cc1	2	-8	-1	32	91	0
O=C(CCCCCCC(=O)c1ccccc1)c1ccccc1	0	-10	-1	0	100	43*
CCOC(=O)N1CCC(N2CCCC(CO)(Cc3cccc(OC)c3)C2)CC1 (centres undefined)	-3	-1	8	7	100	43*
SMILES	MT1-MMP act inh	DAGLB inh	Exocytosis inh	VLA-4 inh	ABCB6 inh MLPCN	FGF22 binding
NCC[C@@H]1CC[C@@H](NC(=O)C2CCCCC2)[C@@H](CO)O1	·	·	·	·	·	0
O=c1nc2cccc3c2=c(/c1=C(\O)c1ccccc1)c1ccccc1c3=O	-14	4	-2	-10	108	44*
N#C/C(=C/c1ccc(N2CCOCC2)o1)c1ccc(Cl)cc1	-246	-2	82*	-376	226	·
COCc1nnc(SCC(=O)NCc2ccccc2)n1-c1ccccc1	-2	1	-1	3	98	0
C[C@H](CO)N1C[C@H](C)[C@@H](CN(C)C(=O)c2ccncc2)Oc2cc(-c3cccc(C#N)c3)ccc2S1(=O)=O	·	·	·	·	·	0
O=C(/C=C/c1ccc(OCCCF)cc1)Nc1ccnc(-c2cccnc2)n1	1	3	4	-41	93	44*
Cc1ccc(NC(=S)NN2CCN(C)CC2)c(C)c1	1	-1	1	0	95	43*
N#C/C(=N\Nc1cc(Cl)cc(Cl)c1)c1nnc2n1CCCCC2	-5	2	-9	10	119	43*
COc1ccc(S(=O)(=O)N(CC(=O)NCc2ccco2)c2ccccc2)cc1	1	-3	3	-1	100	·
CCCCC[C@@H](C)N1C[C@@H](COCc2ccccc2)Oc2cc(N3CC[C@@H](O)C3)ccc2S1(=O)=O	3	·	-3	·	98	0
Cc1ccc(C(=O)N/N=C/c2cc(Br)ccc2O)cn1	5	3	-3	-1	96	0
Cc1sc2nc(SCC(=O)O)[nH]c(=O)c2c1C	-1	4	3	5	99	43*
C=C(C)COc1ccc(-c2n[nH]c(C)c2Oc2ccccc2OC)c(O)c1	-6	-11	74*	13	95	·
COCC(=O)Nc1ccc2c(c1)[C@H]1C[C@@H](CC(=O)N(C)C)O[C@H](CO)[C@H]1O2	·	·	·	·	·	0
CCN(CC)S(=O)(=O)c1ccc(NC(=O)c2cccs2)cc1	5	-4	4	2	92	43*
O=C(/C=C/c1ccco1)Oc1cc(Br)cc(/C=N/NC(=O)c2ccccc2O)c1	3	14	78*	17	97	·
CC(C)(c1ccc(O)c([N+](=O)[O-])c1)c1ccc(O)c([N+](=O)[O-])c1	15	12	-1	·	106	0
O=C(COc1ccc([N+](=O)[O-])cc1)NNC(=S)NC(=O)c1ccc(Br)cc1	4	1	2	61*	101	0
CCC(=O)Nc1ccc2c(c1)OC[C@H](C)N(Cc1nccs1)C[C@@H](C)[C@@H](OC)CN(C)C2=O	·	·	·	·	·	0
